Results reported in ChEMBL document CHEMBL3351777, “Further studies on pyrazolo[1',5':1,6]pyrimido[4,5-d]pyridazin-4(3H)-ones as potent and selective human A1 adenosine receptor antagonists” (Eur J Med Chem, 2015).
Active and inactive are the calls of the source. The rule behind the calls is not given here.

What was measured:
[1] = molecular target: T1, Adenosine receptor A1 (Homo sapiens) (UniProt P30542); assay: Displacement of [3H]DPCPX from human adenosine A1 receptor expressed in CHO cells at 10 uM after 120 mins; format: cell-based
T1 sequence (whole entry): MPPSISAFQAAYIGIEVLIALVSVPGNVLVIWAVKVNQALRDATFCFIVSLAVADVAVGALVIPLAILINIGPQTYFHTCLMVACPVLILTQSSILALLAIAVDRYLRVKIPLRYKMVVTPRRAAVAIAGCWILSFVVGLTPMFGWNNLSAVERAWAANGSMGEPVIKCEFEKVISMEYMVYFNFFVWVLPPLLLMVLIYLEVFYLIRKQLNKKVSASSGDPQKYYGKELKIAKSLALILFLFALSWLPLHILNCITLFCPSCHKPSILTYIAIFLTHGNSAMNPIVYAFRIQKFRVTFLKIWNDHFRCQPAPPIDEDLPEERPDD

Mus musculus [2] = species on record: Mus musculus; assay: Toxicity in Swiss albino mouse assessed as change in gross behavior by rotarod test relative to control; format: organism-based; settings: in vivo
Outline: (§1)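 Male Swiss albino mice on the rota-rod, counting falls from the rotating rod at the doses used in passive avoidance. Compared with saline- and CMC-treated mice.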

[3] = molecular target: T2, Adenosine receptor A3 (Homo sapiens) (UniProt P0DMS8); assay: Displacement of [125I]AB-MECA from human adenosine A3 receptor expressed in CHO cells at 10 uM after 120 mins; format: cell-based
T2 sequence (whole entry): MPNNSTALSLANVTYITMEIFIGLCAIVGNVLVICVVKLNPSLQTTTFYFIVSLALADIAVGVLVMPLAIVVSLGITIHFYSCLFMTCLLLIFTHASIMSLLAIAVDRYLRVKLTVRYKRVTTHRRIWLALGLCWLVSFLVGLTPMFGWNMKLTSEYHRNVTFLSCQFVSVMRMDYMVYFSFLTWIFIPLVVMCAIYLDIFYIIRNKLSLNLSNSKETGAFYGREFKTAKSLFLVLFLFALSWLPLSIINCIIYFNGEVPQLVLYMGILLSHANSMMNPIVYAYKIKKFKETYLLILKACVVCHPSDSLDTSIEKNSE

Mus musculus [4] = species on record: Mus musculus; assay: Toxicity in Swiss albino mouse assessed as change in motor coordination by measuring number of falls from the rotating rod by rotarod test relative to control; format: organism-based; settings: in vivo; outline: as §1
Adenosine receptor A2a [5] = molecular target: T3, Adenosine receptor A2a (Homo sapiens, UniProt P29274); assay: Displacement of [3H]NECA from human adenosine A2A receptor expressed in CHO cells at 10 uM after 120 mins; format: cell-based
Mus musculus [6] = assay: Antiamnesic activity in Swiss albino mouse CPA-induced amnesia model assessed as time taken to enter dark compartment during training session at 3 mg/kg, ip administered 30 mins prior to session by passive avoidance test (reference value: 16.6 +/- 4.1 secs); format: functional; settings: route intraperitoneal
Mus musculus [7] = assay: Antiamnesic activity in Swiss albino mouse CPA-induced amnesia model assessed as time taken to enter dark compartment during retention session at 3 mg/kg, ip administered 30 mins prior to session by passive avoidance test (reference value: 61.2 +/- 9.0 secs); format: functional; settings: route intraperitoneal
Adenosine receptor A1 [8] = molecular target: T4, Adenosine receptor A1 (Homo sapiens, UniProt P30542); assay: Displacement of [3H]DPCPX from human adenosine A1 receptor expressed in CHO cells after 120 mins; format: cell-based
T4 sequence (P30542 whole entry): T1 sequence (whole entry)

Adenosine receptor A1 [9] = molecular target: T4, Adenosine receptor A1; assay: Antagonist activity at human recombinant adenosine A1 receptor expressed in CHO cells assessed as inhibition of NECA-induced cAMP accumulation after 15 mins by liquid scintillation spectrometry; format: functional, cell-based
Outline: (§2)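 Human A1-transfected CHO cells, preincubated 15 min at 37 °C with ADA (1 U/mL) and Ro20-1724 (20 μM). Cells received 1 μM forskolin plus 100 nM NECA, with or without compound (1 nM–10 μM), for 15 min. Stopped with 0.4 N HCl and neutralized with KOH. cAMP was measured by [3H]cAMP (2 nM) binding-protein competition, 150 min at 0 °C, with filtration and scintillation counting. Levels are % of forskolin (100%). Mean ± SEM of ≥3 experiments in duplicate.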

[10] = molecular target: T5, Adenosine receptor A2b (Homo sapiens) (UniProt P29275); assay: Agonist activity at human recombinant adenosine A2B receptor expressed in CHO cells assessed as cAMP accumulation at 10 uM after 15 mins by liquid scintillation spectrometry (reference value: 50%); format: functional, cell-based
T5 sequence (whole entry): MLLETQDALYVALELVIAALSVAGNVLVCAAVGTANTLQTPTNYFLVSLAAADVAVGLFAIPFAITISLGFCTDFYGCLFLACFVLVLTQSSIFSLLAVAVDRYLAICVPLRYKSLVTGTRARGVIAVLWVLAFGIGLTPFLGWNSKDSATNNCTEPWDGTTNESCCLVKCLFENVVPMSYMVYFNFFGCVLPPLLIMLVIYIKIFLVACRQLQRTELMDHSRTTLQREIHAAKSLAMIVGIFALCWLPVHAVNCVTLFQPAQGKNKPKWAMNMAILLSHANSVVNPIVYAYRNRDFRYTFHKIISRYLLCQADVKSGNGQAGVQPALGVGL
Outline: (§3)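 CHO cells expressing human A2B receptor, plated about 30000 per well and used after 24 h. Preincubated 15 min at 37 °C in DMEM with ADA (1 U/mL) and Ro20-1724 (20 μM). Compound at 10 μM was tested alone or with an EC50 concentration of NECA determined the same day. cAMP was measured by [3H]cAMP competition with bovine adrenal binding protein. Output is % of cAMP production versus agonist maximal effect.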

[11] = molecular target: T5, Adenosine receptor A2b (Homo sapiens); assay: Antagonist activity at human recombinant adenosine A2B receptor expressed in CHO cells assessed as inhibition of NECA-induced cAMP accumulation at 10 uM after 15 mins by liquid scintillation spectrometry; format: functional, cell-based; set-up: scale not given: the % may be the effect or the level left; outline: as §3
Adenosine receptor A2a [12] = molecular target: T3, Adenosine receptor A2a; assay: Displacement of [3H]NECA from human adenosine A2A receptor expressed in CHO cells after 120 mins; format: cell-based
Adenosine receptor A3 = molecular target: T6, Adenosine receptor A3 (Homo sapiens, UniProt P0DMS8); assay: Displacement of [125I]AB-MECA from human adenosine A3 receptor expressed in CHO cells after 120 mins; format: cell-based
T6 sequence (P0DMS8 whole entry): T2 sequence (whole entry)

[13] = molecular target: T1, Adenosine receptor A1 (Homo sapiens); assay: Antagonist activity at human recombinant adenosine A1 receptor expressed in CHO cells assessed as inhibition of NECA-induced cAMP accumulation at 1 nM to 10 uM after 15 mins by liquid scintillation spectrometry; format: functional, cell-based; outline: as §2

T3 sequence (P29274 whole entry): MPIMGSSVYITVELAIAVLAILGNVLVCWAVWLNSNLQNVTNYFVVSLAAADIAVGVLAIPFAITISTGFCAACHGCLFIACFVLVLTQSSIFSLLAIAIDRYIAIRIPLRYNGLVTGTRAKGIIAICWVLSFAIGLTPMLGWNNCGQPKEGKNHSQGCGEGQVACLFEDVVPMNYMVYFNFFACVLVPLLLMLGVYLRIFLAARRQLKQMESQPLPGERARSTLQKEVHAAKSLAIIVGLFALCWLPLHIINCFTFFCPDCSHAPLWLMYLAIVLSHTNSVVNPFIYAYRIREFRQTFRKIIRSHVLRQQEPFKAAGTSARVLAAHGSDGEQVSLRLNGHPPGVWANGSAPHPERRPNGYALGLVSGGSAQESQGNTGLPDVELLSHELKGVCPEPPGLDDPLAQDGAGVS

SMILES | inhibition [1] [%] | Activity (Mus musculus [2]) | inhibition [3] [%] | Activity (Mus musculus [4]) | inhibition (Adenosine receptor A2a [5]) [%] | Time (Mus musculus [6]) [min] | Time (Mus musculus [7]) [min] | Ki (Adenosine receptor A1 [8]) [nM] | IC50 (Adenosine receptor A1 [9]) [nM] | Activity [10] [%] | Activity [11] [%] | Ki (Adenosine receptor A2a [12]) [nM] | Ki (Adenosine receptor A3) [nM] | Activity [13]
O=c1c2ncn3nc(-c4ccccc4)cc3c2c(-c2ccc(Cl)cc2)nn1Cc1ccccc1 | 26 | Non-toxic | 31 | Non-toxic | 56 |  |  |  |  |  |  |  |  | 
CCCn1c(=O)c2[nH]c(C3CCCC3)nc2n(CCC)c1=O [1,3-DIPROPYL-8-CYCLOPENTYLXANTHINE [DPCPX]] |  |  |  |  |  | 0.275 | 1.53 |  |  |  |  |  |  | 
S=c1c2ncn3nc(-c4ccccc4)cc3c2c(C2CCCC2)nn1Cc1ccccc1 |  | Non-toxic | 54 | Non-toxic | 37 |  |  | 12.9 |  |  |  |  |  | 
Cc1nc2c(=O)n(Cc3ccccc3)nc(C3CCCC3)c2c2cc(-c3ccccc3)nn12 |  | Non-toxic | 41 | Non-toxic | 53 |  |  | 6.2 | 5.1 |  |  |  |  | 
S=c1c2ncn3nc(-c4ccccc4)cc3c2c(C2CCCCC2)nn1Cc1ccccc1 |  | Non-toxic | 31 | Non-toxic | 8 |  |  | 9.5 |  | 4.8 | 58.9 |  |  | 
CCc1nc2c(=O)n(Cc3ccccc3)nc(C3CCCCC3)c2c2cc(-c3ccccc3)nn12 |  | Non-toxic | 40 | Non-toxic | 0 |  |  | 15.2 |  |  |  |  |  | 
CCc1nc2c(=S)n(Cc3ccccc3)nc(C3CCCC3)c2c2cc(-c3ccccc3)nn12 |  | Non-toxic | 24 | Non-toxic | 35 |  |  | 4.7 |  |  |  |  |  | 
CCc1nc2c(=S)n(Cc3ccccc3)nc(C3CCCCC3)c2c2cc(-c3ccccc3)nn12 |  | Non-toxic | 42 | Non-toxic | 0 |  |  |  |  |  |  |  |  | 
O=c1c2ncn3nc(-c4ccccc4)cc3c2c(-c2cccnc2)nn1Cc1ccccc1 |  | Non-toxic | 21 | Non-toxic |  |  |  |  |  |  |  |  |  | 
Cc1nc2c(=O)n(Cc3ccccc3)nc(C3CCCCC3)c2c2cc(-c3ccccc3)nn12 |  | Non-toxic | 35 | Non-toxic | 7 |  |  | 9.5 |  | 2.1 | 57.8 |  |  | 
CCc1nc2c(=O)n(Cc3ccccc3)nc(C3CCCC3)c2c2cc(-c3ccccc3)nn12 |  | Non-toxic | 43 | Non-toxic |  |  |  | 3.5 |  |  |  | 662 |  | 
O=c1c2ncn3nc(-c4ccccc4)cc3c2c(-c2ccsc2)nn1Cc1ccccc1 | 26 | Non-toxic | 24 | Non-toxic |  |  |  |  |  |  |  | 69.2 |  | 
O=c1c2ncn3nc(-c4ccccc4)cc3c2c(C2CCCCC2)nn1Cc1ccccc1 |  | Non-toxic |  | Non-toxic | 56 |  |  | 172 |  |  |  |  | 308 | 
O=c1c2ncn3nc(-c4ccccc4)cc3c2c(-c2cccs2)nn1Cc1ccccc1 | 45 | Non-toxic | 16 | Non-toxic |  |  |  |  |  |  |  | 51 |  | 
Cc1nc2c(=S)n(Cc3ccccc3)nc(C3CCCCC3)c2c2cc(-c3ccccc3)nn12 | 33 | Non-toxic | 30 | Non-toxic | 0 |  |  |  |  |  |  |  |  | 
CCc1nc2c(=O)n(Cc3ccccc3)nc(-c3ccc(Cl)cc3)c2c2cc(-c3ccccc3)nn12 | 35 | Non-toxic | 51 | Non-toxic | 10 |  |  |  |  |  |  |  |  | inactive
CCc1nc2c(=O)n(Cc3ccccc3)nc(-c3cccs3)c2c2cc(-c3ccccc3)nn12 | 16 | Non-toxic | 30 | Non-toxic | 65 |  |  |  |  |  |  |  |  | inactive
Cc1nc2c(=S)n(Cc3ccccc3)nc(C3CCCC3)c2c2cc(-c3ccccc3)nn12 | 51 | Non-toxic | 13 | Non-toxic | 18 |  |  |  |  |  |  |  |  | 
O=c1c2ncn3nc(-c4ccccc4)cc3c2c(C2CCCC2)nn1Cc1ccccc1 |  | Non-toxic |  | Non-toxic |  |  |  | 32.3 |  |  |  | 75.5 | 64 | 
CCc1nc2c(=O)n(Cc3ccccc3)nc(-c3ccsc3)c2c2cc(-c3ccccc3)nn12 | 5 | Non-toxic | 36 | Non-toxic | 41 |  |  |  |  |  |  |  |  | 
Cc1nc2c(=O)n(Cc3ccccc3)nc(-c3cccs3)c2c2cc(-c3ccccc3)nn12 | 21 | Non-toxic | 15 | Non-toxic |  |  |  |  |  |  |  | 2600 |  | 
Cc1nc2c(=O)n(Cc3ccccc3)nc(-c3ccc(Cl)cc3)c2c2cc(-c3ccccc3)nn12 | 24 | Non-toxic | 25 | Non-toxic | 28 |  |  |  |  |  |  |  |  | 
Cc1nc2c(=O)n(Cc3ccccc3)nc(-c3ccsc3)c2c2cc(-c3ccccc3)nn12 | 8 | Non-toxic | 37 | Non-toxic | 57 |  |  |  |  |  |  |  |  | 
